Hits are enriched below; roughly 0.79% of the tested compounds scored in any of these assays.
hIAP activ = human IAP activators, primary screen, biochemical, luminescence, uHTS; Intestinal-type alkaline phosphatase (Homo sapiens), P09923; purified human IAP, CDP-Star luminescence, 30 min; hits give high values; 1 = vehicle-only enzyme, 0 = enzyme-free background; activation factor at 10 µM; actives 0.16% (n = 330,000); AID 2524, 2010;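 active = activation factor of the enzyme at least 2-fold when tested at 20 µM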
Target sequence (P09923 whole entry, looked up): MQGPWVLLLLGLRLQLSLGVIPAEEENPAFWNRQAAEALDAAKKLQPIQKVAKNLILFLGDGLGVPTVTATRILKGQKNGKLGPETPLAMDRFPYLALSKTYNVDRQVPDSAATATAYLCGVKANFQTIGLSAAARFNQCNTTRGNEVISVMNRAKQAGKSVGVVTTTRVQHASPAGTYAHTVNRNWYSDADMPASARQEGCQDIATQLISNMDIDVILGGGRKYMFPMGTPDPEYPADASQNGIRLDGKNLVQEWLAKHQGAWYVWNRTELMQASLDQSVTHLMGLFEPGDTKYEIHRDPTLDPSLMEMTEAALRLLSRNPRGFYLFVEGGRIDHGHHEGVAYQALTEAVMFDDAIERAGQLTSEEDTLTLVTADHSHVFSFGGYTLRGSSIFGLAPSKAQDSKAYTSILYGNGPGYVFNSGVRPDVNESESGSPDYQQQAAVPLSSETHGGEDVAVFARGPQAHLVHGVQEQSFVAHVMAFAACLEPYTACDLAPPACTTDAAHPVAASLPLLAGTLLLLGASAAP
bIAP act = bovine intestinal alkaline phosphatase activators, primary screen, biochemical, bovine IAP, CDP-star luminescence; alkaline phosphatase, intestinal [Bos taurus]; purified bovine IAP, 30 min; hits give high values; fold of DMSO-control signal, blank-subtracted; activation factor at 20 µM; actives 0.17% (n = 200,000);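 active = activation factor of 2 or more at 20 µM, a signal rise over negative controls twice the positive control's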
hIAP block = human IAP inhibitors, primary screen, biochemical, luminescence, uHTS; actives 0.12% (n = 330,000); AID 2544, 2010; purified IAP, CDP-Star luminescence, 30 min; inhibition, % at 10 µM;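 active = inhibition reaching a set limit with compound at 10 µM in the primary screen, cut at about 35% in these data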;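 also: plate controls were DMSO wells with enzyme for no effect and no-enzyme buffer wells for full effect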
mIAP activ = activators of mouse IAP, primary screen, biochemical, luminescence, uHTS; muIAP, CDP-Star luminescence, 30 min; hits give high values; 1 = vehicle-only enzyme signal, 0 = enzyme-free wells; AID 2805, 2010; actives 0.24% (n = 330,000); activation factor at 10 µM; intestinal alkaline phosphatase [Mus musculus];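 active = activation factor of at least 2 at 20 µM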
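Assay system: mouse IAP enzyme; reagent: chemiluminescent substrate CDP-Star; dosing: test compounds delivered from DMSO solution; schedule: 30 min at room temperature; measured by: luminescence from enzymatic CDP-Star hydrolysis; controls: DMSO-only wells and no-enzyme negative control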
bIAP inhibitor = bovine intestinal alkaline phosphatase inhibitors, primary screen, selectivity assay for TNAP inhibitor project, biochemical, bovine IAP, CDP-star luminescence | purified bovine IAP, 30 min | 190,000 tested, under 10 active | inhibition, % at 20 µM | alkaline phosphatase, intestinal [Bos taurus];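 active = over 50% inhibition of intestinal alkaline phosphatase at 20 µM in the single-dose screen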
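Incubation: 30 min reaction at room temperature / Material: purified bovine intestinal alkaline phosphatase (IAP) enzyme / Input: enzyme at 1/65,000,000 dilution / Dosing: 20 µM single dose / Signal: CDP-star luminescence signal / Reagent: CDP-star chemiluminescent phosphatase substrate, 30 µM final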
mIAP block = inhibitors of mouse IAP, primary screen, biochemical, luminescence, uHTS; purified mouse IAP, CDP-Star luminescence, 30 min; inhibition, % at 10 µM; actives 0.2% (n = 330,000);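 active = inhibition of at least 40% at 10 µM in the primary screen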;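 also: plate controls were DMSO with enzyme for no effect and no enzyme wells for full effect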
hIAP act confirm = human IAP activators, confirmation, biochemical, luminescence, single concentration, uHTS hits; shares compounds with hIAP activ; purified IAP, CDP-Star luminescence, 30 min; hits give low values; activation (%Activity, negative = activation), % at 8.3 µM; actives 10% (n = 880); AID 434926, 2010;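 active = at least twofold enzyme activation in any of six single-dose repeats, which the averaged readout prints as negative percent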
* hit, by the source's call; i = inactive; . = no result given.

SMILES	hIAP activ	bIAP act	hIAP block	mIAP activ	bIAP inhibitor	mIAP block	hIAP act confirm
CCn1cc(CN2N=C(C)CC2c2ccccc2)c(C)n1 (stereo unspecified)	1.3	1	-28	0.97	4	3	.
CS(=O)(=O)N1CCN(C(=O)c2cc(-c3ccncc3)nc3ccc(Cl)cc23)CC1	2.5*	1	-145	0.99	-2	1	8
CCN1/C(=N\N)c2cccc3cccc1c23	0.9	0.9	10	0.86	12	14	.
Cc1ccc(NC(=O)CCC(=O)NNC(=S)Nc2ccccc2)c(C)c1	2.1*	1.5	-106	1.1	-54	-8	-25
CC(=O)Nc1cc(NC(C)=O)ncn1	1	.	0	1.2	.	-17	.
O=C(CC1CCCCC1)Nc1ncn[nH]1	2*	2.8*	-102	1.1	-183	-10	-53
CCN(CC)C(=O)COc1ccc(S(=O)(=O)N2CCCC2)cc1	1.1	.	-11	0.96	.	4	.
Nc1c(N2CCOCC2)cc(Cl)c2nonc12	0.77	0.7	23	0.86	31	14	.
NNC(=O)c1nc[nH]c1C(=O)Nc1ccccn1	2*	1.7	-102	0.94	-68	6	-5
Cc1ccccc1C(=O)N1CCC(C(=O)Nc2cccc(F)c2)CC1	1.2	1.1	-16	1.1	-12	-9	.
CC(C)Cc1nc2ccccc2[nH]1	1.4	.	-41	1	.	0	.
N#C/C(=N\Nc1ccc(S(=O)(=O)N2CCCCCC2)cc1)C(N)=S	0.63	0.9	37*	0.85	8	15	8
O=C1Nc2ccccc2/C1=N\N=C\c1ccc(O)c(O)c1	0.65	.	35*	0.64	.	36	62
COc1ccccc1/C=C1\S/C(=N/NC(=O)c2cccc(Br)c2)NC1=O	2.5*	1.1	-145	1	-5	-1	2
Cc1ccc(NC(=O)/C=C/C(=O)O)c(NC(=O)c2ccccc2)c1	0.82	.	18	1.1	.	-10	.
CCOC(=O)C1CCN(C(=O)N2CCOCC2)CC1	2*	0.9	-100	1.1	7	-9	-8
CSCCC(NC(=O)c1ccccc1Cl)C(=O)NNC(=O)c1ccccc1O (stereo unspecified)	1.5	.	-55	0.71	.	29	.
COc1cc(CN2CCc3ccc(NC(=O)CCc4ccccc4OC)cc3C2)ccc1O	0.64	.	36*	1.2	.	-20	-24
CN1CCc2c1nc1ccccc1c2N (tested in a mixture with another compound)	0.61	.	38*	1	.	-1	1
O=C(Cc1ccc(Cl)c(Cl)c1)NNC(=S)NCC1CCCO1 (stereo unspecified)	2.1*	.	-107	0.95	.	4	-98*
O=C(Cc1ccccc1)NNC(=S)Nc1ccccc1	2.2*	1.3	-118	0.93	-33	7	9
CCOC(=O)N1CCN(C(=O)CN(C)S(=O)(=O)c2ccc(OCC)cc2)CC1	0.91	.	9	0.97	.	3	.
O=C(CSc1nc2c(c(=O)n1-c1ccc(F)cc1)SCC2)N1CCCC1	2.1*	1	-106	1.1	-3	-14	8
Cc1ccc(C(=O)N(Cc2cccs2)C2CCS(=O)(=O)C2)cc1 (stereo unspecified)	0.58	.	42*	0.95	.	5	-3
COc1ccc(CCNC(=O)CNS(=O)(=O)c2ccc(F)c(Cl)c2)cc1OC	1.1	.	-8	1	.	-3	.
SMILES	hIAP activ	bIAP act	hIAP block	mIAP activ	bIAP inhibitor	mIAP block	hIAP act confirm
CC(C)CCNc1ncnc2c1nnn2Cc1ccccc1Cl	0.2	0.9	80*	0.96	7	4	40
COc1cc(/C=C2\CCC/C(=C\c3ccc(O)c(OC)c3)C2=O)ccc1O	0.66	.	34	0.69	.	30	.
Cc1ccc(Cl)cc1-n1c(SCC(=O)NCCC2=CCCCC2)nc2n[nH]c(C)c2c1=N	1.7	.	-66	0.98	.	2	.
CN(Cc1ncc[nH]1)Cc1cn(-c2ccccc2)nc1-c1ccc2c(c1)OCO2	1.1	.	-14	1.1	.	-13	.
COc1cc(/C=N/N=C2/C(=O)Nc3ccccc32)ccc1O	0.79	0.9	22	0.88	11	12	.
O=C(NNC1=NCCC1)c1ccc(Br)cc1	2.6*	1	-161	0.98	-1	2	-44
Cc1ccnc(NC(=O)c2cccc(S(=O)(=O)N3CCCc4ccccc43)c2)c1	1.1	.	-12	1	.	-5	.
CCOc1ccc2oc(C(=O)NNC(=O)c3ccccc3O)c(C)c2c1	2.4*	.	-137	0.78	.	22	-37
Cc1c(NC(=O)c2ccc([N+](=O)[O-])o2)cccc1-c1nc2ncccc2o1	1	.	0	1.1	.	-5	.
COc1ccc(NCc2ccc(OC)c(OC)c2)cc1	0.62	1	38*	0.93	0	7	-30
Cc1ccc(NC(=O)Nc2cccc3ccccc23)cc1	1	.	0	1.2	.	-20	.
O=C(Cn1ccnc1)c1ccc(O)c(O)c1	0.59	.	41*	0.9	.	10	-44
COCCOc1ccc(C(F)(F)F)cc1NC(=O)c1ccccc1F	0.88	0.9	12	0.96	8	4	.
CC(C)Oc1cccc(C(=O)Nc2ncn[nH]2)c1	2.2*	.	-124	0.96	.	4	5
C/C(=N\NC(=O)C1CC1)c1ccccc1Br	0.65	.	35*	1	.	-2	-30
O=C(CN1C(=O)c2ccccc2C1=O)NC1CCC(O)CC1 (stereo unspecified)	1.1	.	-12	0.99	.	1	.

Screening data: PubChem, Sanford-Burnham Center for Chemical Genomics
